# In ChEMBL document CHEMBL3108673, “Computation-guided discovery of influenza endonuclease inhibitors” (ACS Med Chem Lett, 2014):
# How the values were obtained:
# [1] = test system: MDCK; test: Cytotoxicity against MDCK cells after 48 hrs by methylene blue dye-based spectroscopy relative to control; type: cell-based, Canis lupus familiaris; details: dog
# Procedure, shortened: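 MDCK cells. CC50 is the compound concentration that kills half of the cell population.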
# [2] = Inhibition of influenza A virus H1N1 endonuclease N-terminal domain of PA-subunit expressed in Escherichia coli BL21(DE3) using FAM-AAT CGC AGG CAG CAC TC-TAM as substrate by FRET assay
# Procedure, shortened: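 Recombinant PA_N construct from pH1N1 2009 influenza in a FRET read-out of endonuclease cleavage. Compounds were first screened at 200 μM, then run in dose-response to derive IC50.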
# [3] = test system: Influenza A virus; test: Antiviral activity against Influenza A virus (A/Puerto Rico/8/1934(H1N1)) infected in MDCK cells assessed as inhibition of virus-induced cytopathic effect after 48 hrs by CellTitre-Glo assay; type: functional, organism-based
# Procedure, shortened: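 MDCK cells infected with PR8 H1N1. IC50 is the compound concentration at which half of the infected cells survive. Only compounds with CC50 above 50 μM in MDCK cells were tested.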
# [4] = Influenza A virus, A/Puerto Rico/8/1934(H1N1), MDCK, 48 h, read-out: IC50
SMILES,CC50 ([1]; read-out: CC50),IC50 [2],"IC50 [3, 4]",CC50 [1],IC50 ([3]; mdck)
O=C(Cc1ccccc1)c1ccc(O)c(O)c1O,18.1 µM,1.5 µM,–,–,–
O=C(N/N=C\c1cccc(Cl)c1Cl)c1ccc(O)c(O)c1,6.8 µM,0.7 µM,–,–,–
Cc1ccccc1/C=N\NC(=O)c1ccc(O)c(O)c1,> 50 µM,1.9 µM,> 50 µM,–,–
COc1ccccc1N1CCN(/N=C/c2ccc(O)c(O)c2)CC1,13 µM,2 µM,–,–,–
C/C(=N/NC(=O)c1ccc(O)c(O)c1)c1ccc(C)cc1,> 50 µM,2.1 µM,> 50 µM,–,–
O=C(N/N=C\c1ccc(/C=N/NC(=O)c2ccc(O)c(O)c2)cc1)c1ccc(O)c(O)c1,–,23 µM,–,ND(Insoluble),ND(Insoluble)
O=C1CC2(CCCCC2)Oc2c1ccc(O)c2O,> 100 µM,8 µM,> 100 µM,–,–
CC(=O)N1CCC2(CC1)CC(=O)c1ccc(O)c(O)c1O2,> 100 µM,46 µM,> 100 µM,–,–
O=C(Cc1ccccc1Cl)c1ccc(O)c(O)c1O,> 50 µM,5 µM,> 50 µM,–,–
Cc1ccccc1CC(=O)c1ccc(O)c(O)c1O,21 µM,11 µM,–,–,–
O=C(N/N=C\c1ccccc1Cl)c1cc(O)c(O)c(O)c1,> 100 µM,14 µM,18 µM,–,–
COc1ccc(NC(=O)/C(O)=C/C(=O)c2ccc(C)cc2)cc1,> 50 µM,0.6 µM,> 50 µM,–,–
COc1ccc(NC(=O)/C(O)=C/C(=O)c2ccc(Cl)cc2)cc1,> 100 µM,0.74 µM,> 50 µM,–,–
O=C(/N=C1/C(=O)Nc2ccc(Br)cc21)/C(O)=C/C(=O)c1ccc(Cl)cc1,> 50 µM,23 µM,–,–,–
Cc1ccc(C(=O)/C=C(O)/C(O)=C/C(=O)c2ccc(C)cc2)cc1,> 50 µM,6 µM,23 µM,–,–
O=C(/C=C(O)/C(O)=C/C(=O)c1ccc(Cl)cc1)c1ccc(Cl)cc1,> 100 µM,11.7 µM,> 50 µM,–,–
